system: Human immunodeficiency virus 1; assay: Antiviral activity against HIV1 isolate 204 harboring reverse transcriptase M41L/L210W/T215Y/M184V mutant gene by phenosense assay relative to wild type; type: functional; conditions: not given
Method in brief: (§1)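 PhenoSense HIV recombinant virus assay: patient-derived HIV-1 with major NRTI resistance mutations tested against increasing drug concentrations to give inhibition curves. EC50 is the concentration giving 50% inhibition. Fold change is the test recombinant EC50 divided by the EC50 of a drug-sensitive wild-type reference virus. Panel of 30 NRTI-resistant isolates plus two wild-type viruses.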

SMILES	fold change (FC)
Nc1ccn([C@@H]2CS[C@H](CO)O2)c(=O)n1 [LAMIVUDINE]	>80

system: Human immunodeficiency virus 1; assay: Antiviral activity against HIV1 isolate 180 harboring reverse transcriptase K65R mutant gene obtained as site-directed mutant of NL4-3 by phenosense assay relative to wild type; type: functional; conditions: not given
Method in brief: (§2)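 Recombinant-virus PhenoSense HIV assay run on a panel of 30 NRTI-resistant HIV-1 mutants and two wild-type viruses. Each virus is tested across increasing drug concentrations to give an inhibition curve and EC50. Fold change is the test recombinant EC50 divided by the EC50 of the drug-sensitive wild-type reference virus.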

SMILES	fold change (FC)
Nc1ccn([C@@H]2CS[C@H](CO)O2)c(=O)n1 [LAMIVUDINE]	12

system: Human immunodeficiency virus 1; assay: Antiviral activity against HIV1 isolate 200 harboring reverse transcriptase M41L/L210W/T215Y mutant gene by phenosense assay; type: functional, organism-based; conditions: Human immunodeficiency virus 1, isolate 200; method in brief: as §2

SMILES	EC50
Nc1ccn([C@@H]2CS[C@H](CO)O2)c(=O)n1 [LAMIVUDINE]	10.3 µM

system: Human immunodeficiency virus 1; assay: Antiviral activity against HIV1 isolate 162 harboring reverse transcriptase A62V/V75I/F77L/Y115F/F116Y/Q151M/M184V mutant gene by phenosense assay; type: functional, organism-based; conditions: Human immunodeficiency virus 1, isolate 162; method in brief: as §2

SMILES	EC50
Nc1ccn([C@@H]2CS[C@H](CO)O2)c(=O)n1 [LAMIVUDINE]	> 300 µM

system: Human immunodeficiency virus 1; assay: Antiviral activity against HIV1 isolate 217 harboring reverse transcriptase D67N/K70E/M184V mutant gene by phenosense assay relative to wild type; type: functional; conditions: not given; method in brief: as §1

SMILES	fold change (FC)
Nc1ccn([C@@H]2CS[C@H](CO)O2)c(=O)n1 [LAMIVUDINE]	>80

system: Human immunodeficiency virus 1; assay: Antiviral activity against HIV1 isolate 217 harboring reverse transcriptase D67N/K70E/M184V mutant gene by phenosense assay; type: functional, organism-based; conditions: Human immunodeficiency virus 1, isolate 217; method in brief: as §1

SMILES	EC50
Nc1ccn([C@@H]2CS[C@H](CO)O2)c(=O)n1 [LAMIVUDINE]	> 300 µM

system: Human immunodeficiency virus 1; assay: Antiviral activity against HIV1 isolate 201 harboring reverse transcriptase M41L/L210W/T215Y mutant gene by phenosense assay relative to wild type; type: functional; conditions: not given; method in brief: as §1

SMILES	fold change (FC)
Nc1ccn([C@@H]2CS[C@H](CO)O2)c(=O)n1 [LAMIVUDINE]	1.6

system: Human immunodeficiency virus 1; assay: Antiviral activity against HIV1 isolate 212 harboring reverse transcriptase L210W/T215Y mutant gene by phenosense assay; type: functional, organism-based; conditions: Human immunodeficiency virus 1, isolate 212; method in brief: as §1

SMILES	EC50
Nc1ccn([C@@H]2CS[C@H](CO)O2)c(=O)n1 [LAMIVUDINE]	7.3 µM

system: Human immunodeficiency virus 1; assay: Antiviral activity against HIV1 isolate 157 harboring reverse transcriptase L74V/M184V mutant gene by phenosense assay; type: functional, organism-based; conditions: Human immunodeficiency virus 1, isolate 157; method in brief: as §2

SMILES	EC50
Nc1ccn([C@@H]2CS[C@H](CO)O2)c(=O)n1 [LAMIVUDINE]	> 300 µM

system: Human immunodeficiency virus 1; assay: Antiviral activity against HIV1 isolate 220 harboring reverse transcriptase K70E/M184V mutant gene by phenosense assay relative to wild type; type: functional; conditions: not given; method in brief: as §1

SMILES	fold change (FC)
Nc1ccn([C@@H]2CS[C@H](CO)O2)c(=O)n1 [LAMIVUDINE]	>80

system: Human immunodeficiency virus 1; assay: Antiviral activity against HIV1 isolate 211 harboring reverse transcriptase D67N/K70R/T215F/K219E/M184V mutant gene by phenosense assay; type: functional, organism-based; conditions: Human immunodeficiency virus 1, isolate 211; method in brief: as §1

SMILES	EC50
Nc1ccn([C@@H]2CS[C@H](CO)O2)c(=O)n1 [LAMIVUDINE]	> 300 µM

system: Human immunodeficiency virus 1; assay: Antiviral activity against HIV1 isolate 180 harboring reverse transcriptase K65R mutant gene obtained as site-directed mutant of NL4-3 by phenosense assay; type: functional, organism-based; conditions: Human immunodeficiency virus 1, isolate 180; method in brief: as §2

SMILES	EC50
Nc1ccn([C@@H]2CS[C@H](CO)O2)c(=O)n1 [LAMIVUDINE]	43 µM

system: Human immunodeficiency virus 1; assay: Antiviral activity against HIV1 isolate 063 harboring reverse transcriptase M41L/D67N/K70R/M184V/L210W/T215Y/K219E mutant gene by phenosense assay relative to wild type; type: functional; conditions: not given; method in brief: as §2

SMILES	fold change (FC)
Nc1ccn([C@@H]2CS[C@H](CO)O2)c(=O)n1 [LAMIVUDINE]	>80

system: Human immunodeficiency virus 1; assay: Antiviral activity against HIV1 isolate 071 harboring reverse transcriptase 65R/S68N/184V mutant gene by phenosense assay; type: functional, organism-based; conditions: Human immunodeficiency virus 1, isolate 071; method in brief: as §2

SMILES	EC50
Nc1ccn([C@@H]2CS[C@H](CO)O2)c(=O)n1 [LAMIVUDINE]	> 300 µM

system: Human immunodeficiency virus 1; assay: Antiviral activity against HIV1 isolate 057 expressing wild type reverse transcriptase gene by phenosense assay; type: functional, organism-based; conditions: Human immunodeficiency virus 1, isolate 057
Method in brief: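 In the PhenoSense recombinant virus assay, virus was tested against increasing drug concentrations. EC50 came from the inhibition curve and was compared with a drug-sensitive reference virus.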

SMILES	EC50
Nc1ccn([C@@H]2CS[C@H](CO)O2)c(=O)n1 [LAMIVUDINE]	4.4 µM

system: Human immunodeficiency virus 1; assay: Antiviral activity against HIV1 isolate 060 harboring reverse transcriptase M41L/D67N/K70R/L210W/T215Y/K219E mutant gene by phenosense assay; type: functional, organism-based; conditions: Human immunodeficiency virus 1, isolate 060; method in brief: as §2

SMILES	EC50
Nc1ccn([C@@H]2CS[C@H](CO)O2)c(=O)n1 [LAMIVUDINE]	22 µM

system: Human immunodeficiency virus 1; assay: Antiviral activity against HIV1 isolate 066 harboring reverse transcriptase 184V mutant gene by phenosense assay relative to wild type; type: functional; conditions: not given; method in brief: as §2

SMILES	fold change (FC)
Nc1ccn([C@@H]2CS[C@H](CO)O2)c(=O)n1 [LAMIVUDINE]	>80

system: Human immunodeficiency virus 1; assay: Antiviral activity against HIV1 isolate 211 harboring reverse transcriptase D67N/K70R/T215F/K219E/M184V mutant gene by phenosense assay relative to wild type; type: functional; conditions: not given; method in brief: as §1

SMILES	fold change (FC)
Nc1ccn([C@@H]2CS[C@H](CO)O2)c(=O)n1 [LAMIVUDINE]	>80

system: Human immunodeficiency virus 1; assay: Antiviral activity against HIV1 isolate 194 harboring reverse transcriptase M41L/T215Y/M184V mutant gene by phenosense assay relative to wild type; type: functional; conditions: not given; method in brief: as §2

SMILES	fold change (FC)
Nc1ccn([C@@H]2CS[C@H](CO)O2)c(=O)n1 [LAMIVUDINE]	>80

system: Human immunodeficiency virus 1; assay: Antiviral activity against HIV1 isolate 162 harboring reverse transcriptase A62V/V75I/F77L/Y115F/F116Y/Q151M/M184V mutant gene by phenosense assay relative to wild type; type: functional; conditions: not given; method in brief: as §2

SMILES	fold change (FC)
Nc1ccn([C@@H]2CS[C@H](CO)O2)c(=O)n1 [LAMIVUDINE]	>80

system: Human immunodeficiency virus 1; assay: Antiviral activity against HIV1 isolate 069 harboring reverse transcriptase D67E/T69SSG/V75M/M184V/L210W/T215Y mutant gene by phenosense assay; type: functional, organism-based; conditions: Human immunodeficiency virus 1, isolate 069; method in brief: as §2

SMILES	EC50
Nc1ccn([C@@H]2CS[C@H](CO)O2)c(=O)n1 [LAMIVUDINE]	> 300 µM

system: Human immunodeficiency virus 1; assay: Antiviral activity against HIV1 isolate 203 harboring reverse transcriptase M41L/L210W/T215Y/M184V mutant gene by phenosense assay; type: functional, organism-based; conditions: Human immunodeficiency virus 1, isolate 203; method in brief: as §1

SMILES	EC50
Nc1ccn([C@@H]2CS[C@H](CO)O2)c(=O)n1 [LAMIVUDINE]	> 300 µM

system: Human immunodeficiency virus 1; assay: Antiviral activity against HIV1 isolate 069 harboring reverse transcriptase D67E/T69SSG/V75M/M184V/L210W/T215Y mutant gene by phenosense assay relative to wild type; type: functional; conditions: not given; method in brief: as §2

SMILES	fold change (FC)
Nc1ccn([C@@H]2CS[C@H](CO)O2)c(=O)n1 [LAMIVUDINE]	>80

system: Human immunodeficiency virus 1; assay: Antiviral activity against HIV1 isolate 203 harboring reverse transcriptase M41L/L210W/T215Y/M184V mutant gene by phenosense assay relative to wild type; type: functional; conditions: not given; method in brief: as §1

SMILES	fold change (FC)
Nc1ccn([C@@H]2CS[C@H](CO)O2)c(=O)n1 [LAMIVUDINE]	>80

system: Human immunodeficiency virus 1; assay: Antiviral activity against HIV1 isolate 063 harboring reverse transcriptase M41L/D67N/K70R/M184V/L210W/T215Y/K219E mutant gene by phenosense assay; type: functional, organism-based; conditions: Human immunodeficiency virus 1, isolate 063; method in brief: as §2

SMILES	EC50
Nc1ccn([C@@H]2CS[C@H](CO)O2)c(=O)n1 [LAMIVUDINE]	> 300 µM

system: Human immunodeficiency virus 1; assay: Antiviral activity against HIV1 isolate 206 harboring reverse transcriptase D67N/K70R mutant gene by phenosense assay relative to wild type; type: functional; conditions: not given; method in brief: as §1

SMILES	fold change (FC)
Nc1ccn([C@@H]2CS[C@H](CO)O2)c(=O)n1 [LAMIVUDINE]	2.1

system: Human immunodeficiency virus 1; assay: Antiviral activity against HIV1 isolate 188 harboring reverse transcriptase T215Y/M184V mutant gene by phenosense assay; type: functional, organism-based; conditions: Human immunodeficiency virus 1, isolate 188; method in brief: as §2

SMILES	EC50
Nc1ccn([C@@H]2CS[C@H](CO)O2)c(=O)n1 [LAMIVUDINE]	> 300 µM

system: Human immunodeficiency virus 1; assay: Antiviral activity against HIV1 isolate 071 harboring reverse transcriptase 65R/S68N/184V mutant gene by phenosense assay relative to wild type; type: functional; conditions: not given; method in brief: as §2

SMILES	fold change (FC)
Nc1ccn([C@@H]2CS[C@H](CO)O2)c(=O)n1 [LAMIVUDINE]	>80

system: Human immunodeficiency virus 1; assay: Antiviral activity against HIV1 isolate 153 harboring reverse transcriptase L74V mutant gene by phenosense assay; type: functional, organism-based; conditions: Human immunodeficiency virus 1, isolate 153; method in brief: as §2

SMILES	EC50
Nc1ccn([C@@H]2CS[C@H](CO)O2)c(=O)n1 [LAMIVUDINE]	7 µM

system: Human immunodeficiency virus 1; assay: Antiviral activity against HIV1 isolate 067 harboring reverse transcriptase A62V/D67G/T69SVG/V75I/T215I mutant gene by phenosense assay; type: functional, organism-based; conditions: Human immunodeficiency virus 1, isolate 067; method in brief: as §2

SMILES	EC50
Nc1ccn([C@@H]2CS[C@H](CO)O2)c(=O)n1 [LAMIVUDINE]	46 µM

system: Human immunodeficiency virus 1; assay: Antiviral activity against HIV1 isolate 212 harboring reverse transcriptase L210W/T215Y mutant gene by phenosense assay relative to wild type; type: functional; conditions: not given; method in brief: as §1

SMILES	fold change (FC)
Nc1ccn([C@@H]2CS[C@H](CO)O2)c(=O)n1 [LAMIVUDINE]	1.9

system: Human immunodeficiency virus 1; assay: Antiviral activity against HIV1 isolate 070 harboring reverse transcriptase 65R/S68G mutant gene by phenosense assay relative to wild type; type: functional; conditions: not given; method in brief: as §2

SMILES	fold change (FC)
Nc1ccn([C@@H]2CS[C@H](CO)O2)c(=O)n1 [LAMIVUDINE]	19

system: Human immunodeficiency virus 1; assay: Antiviral activity against HIV1 isolate 192 harboring reverse transcriptase M41L/T215Y mutant gene by phenosense assay relative to wild type; type: functional; conditions: not given; method in brief: as §2

SMILES	fold change (FC)
Nc1ccn([C@@H]2CS[C@H](CO)O2)c(=O)n1 [LAMIVUDINE]	2

system: Human immunodeficiency virus 1; assay: Antiviral activity against HIV1 isolate 201 harboring reverse transcriptase M41L/L210W/T215Y mutant gene by phenosense assay; type: functional, organism-based; conditions: Human immunodeficiency virus 1, isolate 201; method in brief: as §2

SMILES	EC50
Nc1ccn([C@@H]2CS[C@H](CO)O2)c(=O)n1 [LAMIVUDINE]	5.9 µM

system: Human immunodeficiency virus 1; assay: Antiviral activity against HIV1 isolate 215 harboring reverse transcriptase D67N/K70E mutant gene by phenosense assay; type: functional, organism-based; conditions: Human immunodeficiency virus 1, isolate 215; method in brief: as §1

SMILES	EC50
Nc1ccn([C@@H]2CS[C@H](CO)O2)c(=O)n1 [LAMIVUDINE]	11 µM
